Most compounds without a hit are left out; they make up all but 3.1% or so of the library.
CHO parental Ca – signal in parental CHO cells, OX1R antagonist counter-screen; parental CHO-K1, ATP-induced calcium, Fluo-8 fluorescence; 330,000 tested, 0.63% active; inhibition, % at 5.6 µM; AID 463079;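 active means inhibition above that plate's mean sample inhibition plus 3 SD, cut at about 26% in these data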;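 further: 0% = ATP-challenged DMSO wells and 100% = DMSO wells without ATP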
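Assay system: parental CHO cells; Read-out basis: percent inhibition of ATP-evoked calcium rise, normalized to controls; Benchmarks: ATP and no-ATP DMSO wells; Compound dosing: single nominal dose of 5.6 µM per compound; Signal: Fluo-8 calcium dye fluorescence; Also added: ATP as calcium-mobilizing challenge; Repeats: singlicate.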
OX1R antag-1 – OX1R (human) antagonism | inhibition, % at 6.6 µM | O43613 | OX1R-expressing cells, FRET antagonist read-out | 330,000 tested, 1.8% active; in the data active means inhibition mostly above about 38%, no sharp cut-off; inactive means mostly below about 40%;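 further: 0% = agonist challenge alone and 100% = reference antagonist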
OX1R antag-2 – antagonists of human orexin 1 receptor; 330,000 tested, 0.43% active; inhibition, % at 5 µM; CHO/OX1R cells, Fluo-8 calcium fluorescence, orexin A; O43613;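 active means inhibition above its plate's threshold, mean inhibition of all tested compounds on the plate plus 3 SD, cut at about 37% in these data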;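 further: 0% = orexin A challenge wells and 100% = SB-334867-A antagonist wells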
GPR7 antagonist – antagonists of human GPR7 (neuropeptides B/W receptor 1); P48145; GPR7-expressing cells, fluorescence antagonist assay; inhibition, % at 4.4 µM; 290,000 tested, 1.1% active; AID 1861; in the data active means inhibition above about 16%, passing the limit was not always enough;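 further: cells stimulated with the agonist NPW; 0% = agonist with vehicle and 100% = vehicle without agonist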
Target sequence (P48145 whole entry, looked up): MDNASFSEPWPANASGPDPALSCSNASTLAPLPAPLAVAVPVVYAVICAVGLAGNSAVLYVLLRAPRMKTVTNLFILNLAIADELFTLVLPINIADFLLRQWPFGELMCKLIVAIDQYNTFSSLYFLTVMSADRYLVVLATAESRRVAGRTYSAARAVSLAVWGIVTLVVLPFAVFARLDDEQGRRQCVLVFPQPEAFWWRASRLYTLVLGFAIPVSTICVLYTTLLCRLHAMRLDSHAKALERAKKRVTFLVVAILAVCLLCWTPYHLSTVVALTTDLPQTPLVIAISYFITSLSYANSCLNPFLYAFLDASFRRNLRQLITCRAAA
GalR3 antag – human GalR3 antagonism | O60755 | HEK293 GalR3-CNG cAMP membrane potential fluorescence; galR3 body fused to GalR1 C-terminus | inhibition, % at 3 µM | 360,000 tested, 0.44% active | AID 651719;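 active means inhibition above the screen-wide average plus 3 SD, cut at about 13% in these data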;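 further: forskolin and galanin both at EC90 stimulate the cells; cAMP rise reported by CNG channel membrane potential dye signal; 0% = forskolin plus galanin with DMSO and 100% = forskolin alone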
Target sequence (O60755 1-299 limits assumed): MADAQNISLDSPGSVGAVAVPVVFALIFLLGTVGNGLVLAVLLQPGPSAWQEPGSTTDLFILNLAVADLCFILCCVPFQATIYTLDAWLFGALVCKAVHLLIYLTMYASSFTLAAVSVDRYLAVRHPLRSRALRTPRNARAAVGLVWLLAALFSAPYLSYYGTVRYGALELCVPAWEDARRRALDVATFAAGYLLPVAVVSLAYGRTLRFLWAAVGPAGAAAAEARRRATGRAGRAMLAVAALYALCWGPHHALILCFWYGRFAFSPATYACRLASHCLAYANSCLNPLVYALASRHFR
The depositor's hits bear a star.

What do the screens show for `CCN(CC)S(=O)(=O)c1cccc(NC(=O)CCSc2ccc(Cl)cc2)c1`?
CHO parental Ca: 48.0*; OX1R antag-1: 6.3; OX1R antag-2: 10.5; GPR7 antagonist: 3.4; GalR3 antag: -1.6

What do the screens show for `CCCc1nc2nc(C)c(NS(=O)(=O)c3ccc(CC(C)C)cc3)c(=O)n2[nH]1`?
CHO parental Ca: 1.2; OX1R antag-1: 10.3; OX1R antag-2: 6.3; GPR7 antagonist: 22.7; GalR3 antag: -8.8

Results for CCOC(=O)N1CCC(N2C(=O)c3ccccc3C2Nc2c(C)cccc2C)CC1 (stereo not given) ?
CHO parental Ca: -6.3; OX1R antag-1: 4.2; OX1R antag-2: -38.0; GPR7 antagonist: 15.9*

What do the screens show for `Cc1ccc2cccc(NC(=S)NC(=O)c3ccn(C)n3)c2n1`?
CHO parental Ca: -42.5; OX1R antag-1: 65.4*; OX1R antag-2: 0.4; GPR7 antagonist: -8.2; GalR3 antag: 1.5

What do the screens show for `O=C(O)C1CCN(S(=O)(=O)c2ccc3[nH]ccc3c2)CC1`?
GalR3 antag: 0.2

Results for O=C(CN1C(=O)NC2(CCCCCC2)C1=O)Nc1ccc2c(c1)CCC2 ?
CHO parental Ca: -20.7; OX1R antag-1: 12.0; OX1R antag-2: -24.0; GPR7 antagonist: 70.4*; GalR3 antag: -1.9

What do the screens show for `COc1ccc(N(C(=O)c2ccco2)C(C(=O)NC2CCCC2)c2ccc(C)cc2)c(OC)c1` (stereo not given)?
GPR7 antagonist: 6.4; GalR3 antag: -6.8

What do the screens show for `CN1CCN(Cn2cc(/C=C/C(=O)c3ccccc3)c3ccccc32)CC1`?
CHO parental Ca: -13.4; OX1R antag-1: 40.3*; OX1R antag-2: 13.6; GPR7 antagonist: -6.2

How did Cc1ccc2nc(C(C)O)[nH]c2c1 (stereo not given) do in these assays?
CHO parental Ca: 45.0*; OX1R antag-1: 11.2; OX1R antag-2: 0.9; GPR7 antagonist: -2.4; GalR3 antag: -5.3

How did CCOC(=O)C1(CC2CCCCO2)CCN(Cc2nccn2-c2cccc(C)c2)CC1 (stereo not given) do in these assays?
CHO parental Ca: -14.3; OX1R antag-1: 16.1; OX1R antag-2: -25.4; GPR7 antagonist: 19.4*; GalR3 antag: -5.7

What do the screens show for `N=c1n(Cc2ccc(Cl)cc2)c2ccccc2n1CC(O)COc1ccccc1` (stereo not given)?
CHO parental Ca: 71.6*; OX1R antag-1: 6.9; OX1R antag-2: 74.5*; GPR7 antagonist: 47.1*; GalR3 antag: -6.3

Results for CCc1ccc(-c2nc(CSCC(=O)N3CCN(c4ncccn4)CC3)c(C)o2)cc1 ?
CHO parental Ca: 14.5; OX1R antag-1: 41.6*; OX1R antag-2: -14.0; GPR7 antagonist: -17.1; GalR3 antag: 0.5

What do the screens show for `CC(OC(=O)c1ncc(Cl)c(Cl)c1Cl)C(=O)NC1CCCCC1C` (stereo not given)?
CHO parental Ca: 2.1; OX1R antag-1: 16.5; OX1R antag-2: -8.9; GalR3 antag: -1.5

What do the screens show for `S=C(Nc1cccnc1)N1CCN(c2ccccc2Cl)CC1`?
CHO parental Ca: -0.5; OX1R antag-1: 0.2; OX1R antag-2: -20.9; GPR7 antagonist: -6.8; GalR3 antag: -10.6

What do the screens show for `CCCc1cc(C(=O)N2CCCC(C(=O)c3cc(C)c(OC)c(C)c3)C2)n(C)n1` (stereo not given)?
CHO parental Ca: -28.7; OX1R antag-1: 36.8*; OX1R antag-2: -5.0; GPR7 antagonist: -16.4; GalR3 antag: -11.0

Results for CC1=Nc2ccccc2/C1=C/c1sc(=N)n(-c2nccs2)c1O ?
CHO parental Ca: 46.9*; OX1R antag-1: 41.2; OX1R antag-2: 64.4*; GPR7 antagonist: -0.2

What do the screens show for `CCOC(=O)C1=C(C)N2C(=C(C#N)[C@@H]1c1ccc(C(=O)OC)cc1)SC[C@@]2(O)C(C)(C)C`?
CHO parental Ca: 0.5; OX1R antag-1: 52.6*; OX1R antag-2: 17.0; GPR7 antagonist: 0.7; GalR3 antag: 5.5

Results for Nc1ccc(-c2nc3ccc(N)cc3[nH]2)cc1 ?
CHO parental Ca: 4.9; OX1R antag-1: 8.5; OX1R antag-2: -1.2; GPR7 antagonist: 1.2; GalR3 antag: -0.6

Results for CN(C)c1ccc(/C=N/N=C(N)N)cc1[N+](=O)[O-] ?
CHO parental Ca: -9.6; OX1R antag-1: 31.5; OX1R antag-2: -9.8; GPR7 antagonist: 1.2; GalR3 antag: -6.2

How did CCn1cc(C(=O)N2CCN(c3ccccc3F)CC2)c(=O)c2ccc(C)nc21 do in these assays?
CHO parental Ca: -18.8; OX1R antag-1: 9.2; OX1R antag-2: -23.4; GPR7 antagonist: -13.1; GalR3 antag: -0.3

Results for CCNC(=O)COC(=O)CNC(=O)c1cc(Cl)cc([N+](=O)[O-])c1 ?
CHO parental Ca: -6.7; OX1R antag-1: 41.1*; OX1R antag-2: -12.2; GPR7 antagonist: -0.9; GalR3 antag: -3.5

Results for COc1cc(NC(=O)c2ccc3c(c2)OCO3)c2ncccc2c1 ?
CHO parental Ca: -11.7; OX1R antag-1: 66.8*; OX1R antag-2: -5.2; GPR7 antagonist: -5.7; GalR3 antag: 3.5

Results for Nc1nc(C(=O)N2CCOCC2)nn1S(=O)(=O)c1ccc(Cl)cc1 ?
CHO parental Ca: -2.6; OX1R antag-1: 12.5; OX1R antag-2: -10.0; GPR7 antagonist: -13.6; GalR3 antag: -6.5

What do the screens show for `CN(C)c1ccc(NC(=O)CSc2nnc(-c3cccs3)n2Cc2ccco2)cc1`?
CHO parental Ca: -18.4; OX1R antag-1: 47.0*; OX1R antag-2: 35.0; GPR7 antagonist: 4.2; GalR3 antag: -5.5

How did CCCCCOc1ccc(Br)cc1CSC(=N)N do in these assays?
GPR7 antagonist: 71.7*; GalR3 antag: 19.3*

What do the screens show for `O=C(CCNS(=O)(=O)c1cccs1)NC1CCN(Cc2ccccc2)CC1`?
CHO parental Ca: -7.8; OX1R antag-1: 0.5; OX1R antag-2: -16.2; GPR7 antagonist: -6.6; GalR3 antag: 2.0

Results for C/C(=N\NC(=O)c1ccc([N+](=O)[O-])cc1)c1cc2ccccc2oc1=O ?
CHO parental Ca: 0.5; OX1R antag-1: 67.9*; OX1R antag-2: -1.8; GPR7 antagonist: -15.5; GalR3 antag: -9.3

Results for COc1ccc(C(C#N)N2N=C(C)CC2c2ccccc2)cc1 (stereo not given) ?
CHO parental Ca: 2.9; OX1R antag-1: -7.0; OX1R antag-2: -10.2; GPR7 antagonist: -8.7; GalR3 antag: -10.7

What do the screens show for `CCS(=O)(=O)C1=NSC2=NC(=O)/C(=C\c3ccc(OC(=O)c4ccco4)cc3)C(=N)N21`?
CHO parental Ca: -0.5; OX1R antag-1: 18.5; OX1R antag-2: -11.9; GPR7 antagonist: 7.9; GalR3 antag: 1.9

What do the screens show for `COCCn1c(Cc2ccccc2)nnc1SCC(=O)N1CCCC1=O`?
CHO parental Ca: -15.0; OX1R antag-1: -0.9; OX1R antag-2: -14.1; GalR3 antag: 0.4

What do the screens show for `CN(C=[N+](C)C)c1cccc2c1C(=O)c1ccccc1C2=O`?
CHO parental Ca: -2.4; OX1R antag-1: 75.3*; OX1R antag-2: -12.4; GPR7 antagonist: -9.9; GalR3 antag: -1.0

How did CN(CC(=O)Nc1ccc2c(c1)OCO2)S(=O)(=O)c1ccc(F)cc1 do in these assays?
CHO parental Ca: 8.2; OX1R antag-1: 1.7; OX1R antag-2: 4.6; GPR7 antagonist: -8.4; GalR3 antag: -6.4

How did C=CCN(C(=O)c1csnn1)C(C(=O)NC1CCCCC1)c1ccccc1 (stereo not given) do in these assays?
CHO parental Ca: -8.5; OX1R antag-1: 6.0; OX1R antag-2: -14.1; GPR7 antagonist: -1.5; GalR3 antag: -10.2

Screening results (PubChem)
